How the values were obtained:
GFP-labelled PC3 cells = experiment: Real-time imaging of cell migration; format: cell-based, human; details: starting at 6 h of treatment
In short: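 GFP-labelled PC3 cells were plated on poly-D-lysine-coated chamber slides and left to adhere for 24 h. Wells were then scratch-wounded. Wide-field fluorescence time-lapse was run under CO2 and temperature control, with DIC and GFP frames every 2 min. Cell centroids were tracked manually to give xy paths, velocity and distance. Analysis covered hours 3–4 and 6–7 of treatment, with 34 cells per condition and ANOVA.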

[1] = tested on: 4EBP1 and p70S6K1/2 phosphorylation; experiment: Preclinical trial in Pten L/L mice: mTOR effector phosphorylation; format: in vivo, mouse; details: INK128 1 mg/kg or RAD001 10 mg/kg daily gavage
In short: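 Nine- and twelve-month-old PtenL/L mice were dosed daily by oral gavage, with vehicle 5% […], 15% NMP, 80% water. Whole prostates were removed, microdissected, frozen in liquid nitrogen and pulverised. Protein lysates were immunoblotted with antibodies to phospho-4EBP1 T37/46, 4EBP1, phospho-p70S6K T389, phospho-rpS6 S240/244 and rpS6.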

[2] = tested on: Pten^L/L prostate cancer mouse model; format: in vivo; details: Pten L/L mice; for apoptosis in prostate / cell proliferation in prostate: INK128 1 mg/kg or RAD001 10 mg/kg daily gavage
In short: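 PtenL/L mice aged nine or twelve months were given daily oral gavage; vehicle was 5% polyvinylpropyline, 15% NMP, 80% water. Body weight was taken every 3 days for toxicity. In the 28-day study, prostates were MRI-imaged at 14 T on days 0 and 28. Prostates and lymph nodes were formalin-fixed and cut as 5 μm paraffin sections. Nodes were stained for CK8 and androgen receptor, and metastasis areas were measured.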

[3] = tested on: multiple cancer cell lines; experiment: Apoptosis analysis; format: cell-based, human
In short: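 LNCaP and A498 cells, after treatment, were labelled with Annexin V-FITC and propidium iodide per kit instructions. Annexin/PI staining was acquired by flow cytometry to score apoptotic cells.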

[4] = tested on: mTOR effectors 4EBP1, p70S6K1/2 and AKT; experiment: Western blot of downstream mTOR effectors in PC3 cells; format: cell-based, human; details: PP242 2.5 μM, rapamycin 50 nM, 3-h treatment
[5] = tested on: PC3 human prostate cancer cells; experiment: Ribosome profiling of PC3 cells; format: cell-based; details: 3 h, rapamycin 50 nM
[6] = tested on: Jurkat lymphoid cell line; details: cited from earlier work

Row | SMILES | cancer cell migration (GFP-labelled PC3 cells) | 4EBP1 and p70S6K1/2 phosphorylation [1] | decrease in prostatic intraepithelial neoplasia (PIN) lesions ([2]; INK128 1 mg/kg daily gavage) [%] | prostate cancer volume ([2]; INK128 1 mg/kg daily gavage, MRI day 0 and day 28) | apoptosis in prostate [2] | cell proliferation in prostate [2] | programmed cell death [3] | regression of PIN lesions ([2]; RAD001 10 mg/kg daily gavage) | activity of downstream mTOR effectors 4EBP1, p70S6K1/2 and AKT [4] | effect on gene expression by ribosome profiling [5] | sensitivity to rapamycin treatment [6]
1 | CC(C)n1nc(-c2ccc3oc(N)nc3c2)c2c(N)ncnc21 [INK128] | inhibits cancer cell migration | completely restored to wild-type levels | 50 | marked reduction | tenfold increase | decreased proliferation | induced programmed cell death | – | – | – | –
2 | CO[C@H]1C[C@@H]2CC[C@@H](C)[C@@](O)(O2)C(=O)C(=O)N2CCCC[C@H]2C(=O)O[C@H]([C@H](C)C[C@@H]2CC[C@@H](OCCO)[C@H](OC)C2)CC(=O)[C@H](C)/C=C(\C)[C@@H](O)[C@@H](OC)C(=O)[C@H](C)C[C@H](C)/C=C/C=C/C=C/1C [RAD001] | – | only decreased p70S6K1/2 phosphorylation levels | – | – | no significant effect | limited decrease | – | only partial regression | – | – | –
3 | CO[C@H]1C[C@@H]2CC[C@@H](C)[C@@](O)(O2)C(=O)C(=O)N2CCCC[C@H]2C(=O)O[C@H]([C@H](C)C[C@@H]2CC[C@@H](O)[C@H](OC)C2)CC(=O)[C@H](C)/C=C(\C)[C@@H](O)[C@@H](OC)C(=O)[C@H](C)C[C@H](C)/C=C/C=C/C=C/1C [rapamycin] | – | – | – | – | – | – | – | – | only blocks p70S6K1/2 activity | did not markedly affect gene expression | particularly sensitive

From paper PMC3663483 (Nature, 2012)
